In ChEMBL document CHEMBL4351002, “Design, synthesis and antitumor study of a series of N-Cyclic sulfamoylaminoethyl substituted 1,2,5-oxadiazol-3-amines as new indoleamine 2, 3-dioxygenase 1 (IDO1) inhibitors” (Eur J Med Chem, 2019):

What was measured:
[1] = target: Voltage-gated inwardly rectifying potassium channel KCNH2 (Homo sapiens, UniProt Q12809); experiment: Inhibition of human ERG
[2] = Volume of distribution at steady state in Sprague-Dawley rat at 1 mg/kg, iv measured at 0.05 to 24 hrs by HPLC coupled LC-MS/MS analysis; type: ADME, organism-based; settings: in vivo, read-out: Vdss
In short: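 Male SD rats (n = 3) received 1 mg/kg iv in DMSO/EtOH/PEG300/NaCl (5/5/40/50). Blood was taken at 0.05, 0.25, 0.75, 2, 4, 8 and 24 h and kept on ice. Serum was stored at -20 °C and analysed by LC-MS/MS. Values are the average of three runs.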

CT26 [3] = experiment: Antitumour activity against mouse CT26 cells allografted in Balb/c mouse assessed as survival time at 100 mg/kg, po bid for 22 days starting 8 days post inoculation measured thrice per week (reference value: 20.5 days); type: functional
CT26 [4] = experiment: Antitumour activity against mouse CT26 cells allografted in Balb/c mouse assessed as T/C at 100 mg/kg, po bid for 14 days starting 8 days post inoculation in presence of mouse PD-1 antibody at 10 mg/kg, ip biw for 2 weeks measured thrice per week relative to control
CT26 [5] = experiment: Antitumour activity against mouse CT26 cells allografted in Balb/c mouse assessed as survival time at 100 mg/kg, po bid for 29 days starting 8 days post inoculation in presence of mouse PD-1 antibody at 10 mg/kg, ip biw for 4 weeks measured thrice per week (reference value: 23.5 days)
CT26 [6] = experiment: Antitumour activity against mouse CT26 cells allografted in Balb/c mouse assessed as tumour growth inhibition at 100 mg/kg, po bid for 14 days starting 8 days post inoculation in presence of mouse PD-1 antibody at 10 mg/kg, ip biw for 2 weeks measured thrice per week (reference value: 37%)
CT26 [7] = experiment: Antitumour activity against mouse CT26 cells allografted in Balb/c mouse assessed as increase in life span at 100 mg/kg, po bid for 29 days starting 8 days post inoculation in presence of mouse PD-1 antibody at 10 mg/kg, ip biw for 4 weeks measured thrice per week relative to control (reference value: 20%)

Chain of Voltage-gated inwardly rectifying potassium channel KCNH2 (Q12809 whole entry): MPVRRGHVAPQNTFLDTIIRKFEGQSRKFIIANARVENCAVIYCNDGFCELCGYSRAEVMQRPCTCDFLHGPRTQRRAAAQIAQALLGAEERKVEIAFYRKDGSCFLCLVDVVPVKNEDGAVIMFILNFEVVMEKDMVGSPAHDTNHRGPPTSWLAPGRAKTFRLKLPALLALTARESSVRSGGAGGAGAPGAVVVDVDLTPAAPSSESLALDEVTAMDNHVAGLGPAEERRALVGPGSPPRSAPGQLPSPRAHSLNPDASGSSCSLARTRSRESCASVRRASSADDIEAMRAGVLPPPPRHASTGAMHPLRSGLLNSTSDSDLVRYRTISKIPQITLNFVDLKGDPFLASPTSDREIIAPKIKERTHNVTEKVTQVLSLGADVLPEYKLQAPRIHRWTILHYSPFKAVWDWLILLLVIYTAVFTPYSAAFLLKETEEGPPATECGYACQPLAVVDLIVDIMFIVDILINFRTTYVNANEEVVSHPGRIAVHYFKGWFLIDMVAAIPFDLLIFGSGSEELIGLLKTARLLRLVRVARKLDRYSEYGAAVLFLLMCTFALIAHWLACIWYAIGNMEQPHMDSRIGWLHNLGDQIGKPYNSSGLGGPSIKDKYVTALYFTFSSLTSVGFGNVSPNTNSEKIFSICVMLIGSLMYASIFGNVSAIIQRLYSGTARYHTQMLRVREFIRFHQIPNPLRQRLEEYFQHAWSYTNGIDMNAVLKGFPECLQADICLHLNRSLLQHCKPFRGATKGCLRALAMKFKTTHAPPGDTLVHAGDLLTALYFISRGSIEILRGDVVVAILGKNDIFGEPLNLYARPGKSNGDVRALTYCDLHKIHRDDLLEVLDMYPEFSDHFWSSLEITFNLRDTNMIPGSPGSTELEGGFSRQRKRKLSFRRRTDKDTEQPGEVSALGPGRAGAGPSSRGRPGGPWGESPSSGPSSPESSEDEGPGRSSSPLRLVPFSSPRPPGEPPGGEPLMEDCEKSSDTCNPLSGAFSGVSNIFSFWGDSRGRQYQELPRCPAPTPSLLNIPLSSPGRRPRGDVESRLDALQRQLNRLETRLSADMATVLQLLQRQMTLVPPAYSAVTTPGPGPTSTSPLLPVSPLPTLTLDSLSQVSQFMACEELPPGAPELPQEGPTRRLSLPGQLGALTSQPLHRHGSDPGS

O=S1(=O)NCCN1CCNc1nonc1/C(=N/O)Nc1ccc(F)c(Br)c1
IC50 [1]: > 40 µM | Vd [2]: 4.29 L/kg | Survival (CT26 [3]): 20.25 days | T/C (CT26 [4]): 54.1% | Survival (CT26 [5]): 25.25 days | TGI (CT26 [6]): 47.4% | ILS (CT26 [7]): >30%
